Entries after “also recorded” stand apart in the source; their conditions may differ.
Legend:
IκBα = assay: Half-life of endogenous IκBα in Jurkat T cells; format: cell-based, human; details: 1 μmol/L 30 minutes before cycloheximide, PMA/Iono-stimulated Jurkat
Procedure, shortened: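 Jurkat T cells given cycloheximide 10 μg/mL. 30 min later, left unstimulated or given PMA 5 nmol/L plus ionomycin 2 μmol/L. Parallel samples had epoxomicin 1 μmol/L 30 min before cycloheximide. Cells sampled at […]; two-step hypotonic NP-40/0.45 mol/L NaCl lysates. Infrared quantitative immunoblot; signal normalised to β-actin, expressed as % of t0; mean±SD of ≥3 experiments.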

importins α = assay: Competition of biotinylated peptides with native auto-inhibitory regions; format: binding, human; details: biotinylated peptide, Jurkat lysate, pull-down
Procedure, shortened: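 Biotinylated peptides of importin α1, α3, α4, α5 and α7 auto-inhibitory regions, with biotinylated NLS and mutant NLS peptides, each added separately to whole-cell lysate of Jurkat T cells. Per pull-down protocol: 10 nmols peptide, lysate 1.5 mg/mL total protein, overnight. Complexes captured on streptavidin beads; importins detected by immunoblot.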

GST-tagged Imp α5 ΔIBB = GST-tagged Imp α5 ΔIBB (Homo sapiens, UniProt P52294); assay: Bio-Layer Interferometry; format: binding
Chain of GST-tagged Imp α5 ΔIBB (P52294 101-538 limits assumed, stated change not applied): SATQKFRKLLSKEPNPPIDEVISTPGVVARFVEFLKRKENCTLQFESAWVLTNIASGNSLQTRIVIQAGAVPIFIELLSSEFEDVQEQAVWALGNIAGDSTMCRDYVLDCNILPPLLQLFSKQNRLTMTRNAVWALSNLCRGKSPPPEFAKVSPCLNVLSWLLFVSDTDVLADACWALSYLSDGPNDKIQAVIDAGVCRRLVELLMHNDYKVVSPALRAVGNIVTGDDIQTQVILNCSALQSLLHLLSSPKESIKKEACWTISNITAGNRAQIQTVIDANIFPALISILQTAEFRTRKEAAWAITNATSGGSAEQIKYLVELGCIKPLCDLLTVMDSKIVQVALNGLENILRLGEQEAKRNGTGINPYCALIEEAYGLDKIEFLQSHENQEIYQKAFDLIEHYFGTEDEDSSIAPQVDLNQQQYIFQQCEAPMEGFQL
Procedure, shortened: (§1)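 Human importin α1 or α5 lacking the importin-β-binding domain (aa 1-100), GST-tagged, expressed in E. coli BL21(DE3)-RIL as inclusion bodies. Refolded, GST-affinity purified and dialysed into pH 7.0 "intracellular" buffer. Biotinylated peptide (5 nmol/L) loaded on streptavidin biosensors, 10 min, 37°C. Protein at 50–200 nmol/L, 30°C, with GST alone as control. Association 15 min, dissociation 15 min; curves fitted 1:1 or 2:1; 3 independent experiments.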

GST-tagged Imp α1 ΔIBB = assay: Bio-Layer Interferometry; format: binding, human
Procedure, shortened: as §1

Imp α4 [1] = assay: Importin binding; design: species or system human; details: Jurkat T cell lysate compared to HeLa S3 and EA.hy926
Procedure, shortened: (§2)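 Biotinylated peptides (N-terminal biotin, 5-Gly spacer), 10 nmols, incubated overnight with whole-cell lysates of unstimulated Jurkat, HeLa S3 or EA.hy926 cells (Jurkat at 1.5 mg/mL total protein). Captured on streptavidin beads; immunoblotted for importins α1, α3, α4, α5, α7, β1, with GAPDH as nonspecific control. Binding strength judged from pulled-down versus lysate amount, alongside GAPDH-normalised importin abundance per cell type.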

Imp α4 [2] = assay: Competition binding assay, Imp α4; design: species or system human; details: free N50 0-300 μmol/L, Jurkat lysate 1.5 mg/mL
Procedure, shortened: (§3)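 Unlabelled N50 (0, 10, 30, 100, 300 μmol/L) incubated overnight at 4°C with unstimulated Jurkat lysate at 1.5, 0.3 or 0.05 mg/mL total protein. Unbound importins then pulled down with biotinylated N50 on streptavidin beads and quantified by immunoblot. Bead-bound signal without competitor set to 100%; percentage remaining per concentration, mean±SD of 3 independent experiments.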

Imp α1 [3] = assay: Importin binding; design: species or system human
Procedure, shortened: as §2

Imp α7 = assay: Importin binding; design: species or system human; details: biotinylated peptide, whole cell lysates, SA-bead pull-down, immunoblot
Procedure, shortened: as §2

Imp α3 = assay: Importin binding; design: species or system human; details: HeLa S3 lysate compared to other cell types
Procedure, shortened: as §2

Imp α5 [4] = assay: Competition binding assay, Imp α5; design: species or system human; details: free N50 0-300 μmol/L, Jurkat lysate
Procedure, shortened: as §3

Imp α1 [5] = assay: Competition binding assay, Imp α1; design: species or system human; details: free N50 0-300 μmol/L, Jurkat lysate 1.5 mg/mL
Procedure, shortened: as §3

Imp α5 [6] = assay: Importin binding; design: species or system human
Procedure, shortened: as §2

## CC[C@H](C)[C@H](NC(=O)[C@H]([C@@H](C)CC)N(C)C(C)=O)C(=O)N[C@H](C(=O)N[C@@H](CC(C)C)C(=O)[C@@]1(C)CO1)[C@@H](C)O [epoxomicin]
IκBα
  effect on turnover of IκBα: drastically slowed turnover

## IQLRKQKREQQLFKRRNVELI [AR7]
Importins α
  competition with native ARs of importins α: successfully competed with native ARs of all importins α, including its own

## VQRDEQKLMP [N50M]
GST-tagged Imp α5 ΔIBB; biotinylated peptide immobilized, Imp α5 ΔIBB 200 nmol/L
  BLI response with Imp α5: at the background level
GST-tagged Imp α1 ΔIBB; biotinylated peptide immobilized, Imp α1 ΔIBB 200 nmol/L
  BLI response with Imp α1: at the background level

## VQRKRQKLMP [N50]
Imp α4 [1]
  relative strength of interaction with Imp α4: stronger
Imp α4 [2]
  inhibition of Imp α4 binding to immobilized N50, in words: slightly inhibited; also recorded: do not substantially inhibit binding
Importins α
  competition with native ARs of importins α: successfully competes
Imp α1 [3]; EA.hy926 lysate compared to Jurkat T cells
  relative strength of interaction with Imp α1: weaker
Imp α1 [3]; HeLa S3 lysate compared to Jurkat T cells
  relative strength of interaction with Imp α1: weaker
Imp α7
  interaction with Imp α7: inability to detect any interactions; also recorded: inaccessible to this peptide
GST-tagged Imp α5 ΔIBB; BLI
  binding to Imp α5, in words: specific, high‐affinity binding; also recorded: preferential and specific binding
GST-tagged Imp α5 ΔIBB; BLI, normalized by subtracting GST
  maximum response with Imp α5 relative to maximum response with Imp α1: more than 20 fold
Imp α3
  relative strength of interaction with Imp α3: stronger
GST-tagged Imp α1 ΔIBB; BLI
  binding to Imp α1, in words: not Imp α1; also recorded: nonspecific; also recorded: low affinity
Imp α5 [4]
  inhibition of Imp α5 binding to immobilized N50, in words: tightly controlled by unlabeled peptide in all lysate total protein concentrations; also recorded: concentration dependent
Imp α1 [5]
  inhibition of Imp α1 binding to immobilized N50, in words: slightly inhibited; also recorded: do not substantially inhibit binding
Imp α5 [6]; all 3 cell types (Jurkat, HeLa S3, EA.hy926)
  relative strength of interaction with Imp α5: similarly strong in all 3 cell types
Imp α5 [6]; compared with any of the other detected proteins
  relative amount of Imp α5 bound to biotinylated N50: strikingly higher than any of the other detected proteins

Reference: publication PMC3835248 (Journal of the American Heart Association: Cardiovascular …, 2013)
